According to ChEMBL document CHEMBL1124387, “Cardiotonic agents. 9. Synthesis and biological evaluation of a series of (E)-4,5-dihydro-6-[2-[4-(1H-imidazol-1-yl)phenyl]ethenyl]-3 (2H)-pyridazinones: a novel class of compounds with positive inotropic, antithrombotic, and vasodilatory activities for the treatment of congestive heart failure” (J Med Chem, 1989):
Where “and” joins values, the source holds several entries; their conditions need not be identical. Identical values can stand only once.

Columns and labels:
[1] = Inhibition of phosphodiesterase 3 from guinea pig cardiac tissue at 1*10e-7-1*10e-4 M; design: species or system Cavia porcellus
Procedure, shortened: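 Fraction III cAMP-PDE from guinea pig heart or human platelets. Substrate [3H]cyclic AMP 1.0 μM at 30°C, with hydrolysis held to ≤10-20% and kept linear over 30 min. Compounds in DMSO, 2.5% final.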

Canis familiaris [2] = assay: Hemodynamic activity in anesthetized dog as percent change in heart rate from baseline (152 bpm) at 0.003 mg/kg administered intravenously; type: functional, Canis lupus familiaris; conditions: route intravenous
Procedure, shortened: (§1)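 Acutely instrumented anesthetized dogs (n = 6), 30-min control period. Compound in 0.9% saline, or dilute HCl diluted with saline, at 0.1 mL/kg iv over 1 min. At least four ascending half-log doses, 10 min apart, one compound per animal. Recorded: LV dP/dtmax, heart rate, aortic pressure and forelimb resistance. Values are maximum response from control average ± SEM.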

Canis familiaris [3] = assay: Percentage increase in left ventricular contractility in anesthetized dog; type: functional, Canis lupus familiaris, Heart left ventricle
Canis familiaris [4] = assay: Hemodynamic activity in anesthetized dog as percent change in blood pressure from baseline (123 mmHg) at 0.001 mg/kg administered intravenously; type: functional, Canis lupus familiaris; conditions: route intravenous; procedure, shortened: as §1
Canis familiaris [5] = assay: Cardiovascular activity in presence of beta-adrenoceptor blockade in dogs as percent change in left ventricular myocardial contractility from base line (2327 mmHg/s) at 0.01 mg/kg dose before nadolol administration
Homo sapiens [6] = organism: Homo sapiens; assay: In vitro inhibition of collagen stimulated platelet aggregation in human thrombocyte enriched plasma; type: functional
Procedure, shortened: (§2)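 Human platelet-rich plasma from aspirin/NSAID-free donors, adjusted to 250 000 platelets/μL with platelet-poor plasma. Drug in DMSO/saline (1% DMSO final) was added before ADP or collagen, with doses set by titration. Read-out was aggregation extent (ADP, curve height) or rate (collagen, major slope) as % of saline control.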

Homo sapiens [7] = organism: Homo sapiens; assay: In vitro inhibition of ADP stimulated platelet aggregation in human whole blood; type: functional
Procedure, shortened: (§3)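 Human whole blood from aspirin/NSAID-free fasted donors, read by impedance aggregometry 5 min after adding ADP or collagen. Aggregation expressed as % of control (2-6 replicates), plotted against log drug concentration; IC50 obtained by extrapolation.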

Canis familiaris [8] = assay: Hemodynamic activity in anesthetized dog as percent change in left ventricular myocardial activity from baseline (2271 mmHg/s) at 0.01 mg/kg administered intravenously; type: functional, Canis lupus familiaris, Heart left ventricle; conditions: route intravenous; procedure, shortened: as §1
Canis familiaris [9] = assay: Hemodynamic activity in anesthetized dog as percent change in left ventricular myocardial activity from baseline (2271 mmHg/s) at 0.001 mg/kg administered intravenously; type: functional, Canis lupus familiaris, Heart left ventricle; conditions: route intravenous; procedure, shortened: as §1
Canis familiaris [10] = assay: Hemodynamic activity in anesthetized dog as percent change from baseline (2271 mmHg/s) in left ventricular myocardial activity at 0.1 mg/kg administered intravenously; type: functional, Canis lupus familiaris, Heart left ventricle; conditions: route intravenous
Homo sapiens [11] = organism: Homo sapiens; assay: In vitro inhibition of ADP stimulated platelet aggregation in human thrombocyte enriched plasma; type: functional; procedure, shortened: as §2
Homo sapiens [12] = organism: Homo sapiens; assay: In vitro inhibition of collagen stimulated platelet aggregation in human whole blood; type: functional; procedure, shortened: as §3

- IC50 [1]: 250 nM
- IC50 (Homo sapiens [6]): 30 nM
- IC50 (Homo sapiens [7]): 90 nM
- IC50 (Homo sapiens [11]): 300 nM
- IC50 (Homo sapiens [12]): 1.5 nM
SMILES: CC1CC(=O)NN=C1/C=C/c1ccc(-n2ccnc2)cc1.Cl (configuration not stated)
- Change (Canis familiaris [2]): 5%
- Increase (Canis familiaris [3]): 77% and 103%
- Change (Canis familiaris [4]): -2%
- Change (Canis familiaris [5]): 56%
- Change (Canis familiaris [8]): 65%
- Change (Canis familiaris [9]): 2%
- Change (Canis familiaris [10]): 134%
